Laboratory results: ChEMBL document CHEMBL4814076, “Discovery of a Potent and Selective Covalent Inhibitor of Bruton's Tyrosine Kinase with Oral Anti-Inflammatory Activity” (ACS Med Chem Lett, 2021)
Active and inactive are the calls of the source. The rule behind the calls is not given here.

What was measured:
[1] = Volume of distribution at steady state in Sprague-Dawley rat at 5 mg/kg, po or 1 mg/kg, iv measured upto 24 hrs by LC-MS/MS analysis; format: ADME, organism-based; conditions: in vivo, read-out: Vdss
Procedure, shortened: (§1)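 Rats (nonfasted; IV 1 mg/kg, PO 5 mg/kg) and dogs (fasted; IV 0.5 mg/kg, PO 2.5 mg/kg) dosed from 20% hydroxypropyl-β-cyclodextrin solution.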

[2] = molecular target: T1, Tyrosine-protein kinase Lck (Homo sapiens, UniProt P06239); assay: Inhibition of LCK in human CD4+ T-cells assessed as reduction in anti-CD3/anti-CD28 induced IL-2 secretion at 10 uM incubated for 60 mins followed by anti-CD3/anti-CD28 stimulation and measured after 18 hrs by ELISA; format: tissue-based; conditions: CD4+ve Th, time 19.0 hrs
Procedure, shortened: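 Anti-CD3/anti-CD28 stimulation of T cells. IL-2 secretion measured with compound tested up to 10 μM. An ITK inhibitor served as positive control.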
Target sequence in this assay (P06239 2-509 limits assumed): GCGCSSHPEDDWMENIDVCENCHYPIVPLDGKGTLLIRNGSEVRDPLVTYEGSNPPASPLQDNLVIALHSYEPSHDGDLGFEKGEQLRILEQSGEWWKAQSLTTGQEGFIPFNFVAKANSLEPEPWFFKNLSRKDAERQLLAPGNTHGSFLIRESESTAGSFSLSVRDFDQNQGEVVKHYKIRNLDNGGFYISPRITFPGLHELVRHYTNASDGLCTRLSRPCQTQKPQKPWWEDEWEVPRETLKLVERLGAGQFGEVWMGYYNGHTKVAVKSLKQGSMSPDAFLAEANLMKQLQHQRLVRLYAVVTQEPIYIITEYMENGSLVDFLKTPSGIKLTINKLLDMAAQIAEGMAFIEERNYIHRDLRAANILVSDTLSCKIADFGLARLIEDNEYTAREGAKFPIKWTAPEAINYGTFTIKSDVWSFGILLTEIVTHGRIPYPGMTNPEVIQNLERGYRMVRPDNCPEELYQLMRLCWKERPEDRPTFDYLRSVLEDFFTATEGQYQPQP

[3] = molecular target: T2, Tyrosine-protein kinase BTK (Homo sapiens, UniProt Q06187); assay: Inhibition of recombinant human BTK using KVEKIGEGTYGVVYK as substrate incubated for 40 mins in presence of [gamma33P]ATP by scintillation counting method
T2 sequence (Q06187 whole entry): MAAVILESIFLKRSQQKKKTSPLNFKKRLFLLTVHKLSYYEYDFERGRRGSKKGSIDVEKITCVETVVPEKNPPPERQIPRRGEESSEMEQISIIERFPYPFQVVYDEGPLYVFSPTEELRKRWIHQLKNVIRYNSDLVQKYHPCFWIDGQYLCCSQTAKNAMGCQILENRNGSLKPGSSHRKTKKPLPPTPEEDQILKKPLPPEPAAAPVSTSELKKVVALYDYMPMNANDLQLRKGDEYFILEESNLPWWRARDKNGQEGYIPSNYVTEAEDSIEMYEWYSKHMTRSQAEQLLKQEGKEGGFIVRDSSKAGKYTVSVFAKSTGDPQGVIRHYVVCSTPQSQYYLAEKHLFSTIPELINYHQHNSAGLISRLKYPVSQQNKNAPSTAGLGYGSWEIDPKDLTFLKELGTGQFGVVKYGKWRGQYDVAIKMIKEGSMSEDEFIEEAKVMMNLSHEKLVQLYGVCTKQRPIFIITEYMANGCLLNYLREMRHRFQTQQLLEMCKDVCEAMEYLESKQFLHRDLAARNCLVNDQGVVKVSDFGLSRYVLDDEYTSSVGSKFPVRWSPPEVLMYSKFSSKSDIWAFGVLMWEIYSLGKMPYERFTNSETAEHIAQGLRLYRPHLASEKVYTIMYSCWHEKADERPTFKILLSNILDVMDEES

[4] = Half life in Sprague-Dawley rat at 1 mg/kg, iv measured upto 24 hrs by LC-MS/MS analysis; format: ADME, organism-based; conditions: in vivo; procedure, shortened: as §1
[5] = molecular target: T1, Tyrosine-protein kinase Lck; assay: Inhibition of recombinant human full length LCK using KVEKIGEGTYGVVYK as substrate incubated for 40 mins in presence of [gamma33P]ATP by scintillation counting method
Rattus norvegicus = assay: Antiinflammatory activity in po dosed Wistar rat model of type-2 collagen/incomplete freund's adjuvant-induced arthritis assessed as reduction in paw inflammation administered once daily on day 9 post type-2 collagen/incomplete freund's adjuvant stimulation and treated until day 16; format: functional, organism-based; conditions: dose 1-30 mg/kg, time 8.0 day
Procedure, shortened: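 Arthritis induced in female Wistar rats by collagen injection on day 0 and day 7. Compound given orally once daily from day 9 through day 16. Hind paw inflammation scored. Anti-TNFα comparator dosed at 10 mg/kg every other day.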

[6] = Tmax in Beagle dog at 2.5 mg/kg, po measured upto 24 hrs by LC-MS/MS analysis; format: ADME, organism-based, Canis lupus familiaris; conditions: in vivo; procedure, shortened: as §1
[7] = molecular target: T2, Tyrosine-protein kinase BTK; assay: Irreversible covalent inhibition of recombinant unphosphorylated human GST-tagged BTK kinase domain (389 to 659 residues) expressed in insect cells assessed as protein-compound adduct formation under denaturing conditions by HPLC analysis
Procedure, shortened: (§2)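 BTK protein incubated with compound. Adduct mass measured under denaturing and nondenaturing conditions.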

[8] = molecular target: T2, Tyrosine-protein kinase BTK; assay: Inhibition of BTK in human whole blood assessed as inhibition of IgM-induced B-cell activation; format: tissue-based
[9] = Inhibition of BTK in Wistar rat whole blood assessed as reduction in anti-IgD-induced B220/CD86+ expression incubated for 1 hr followed anti-IgD stimulation and measured after overnight by flow cytometry analysis; format: tissue-based; conditions: Rattus norvegicus, Blood, 1 h
Procedure, shortened: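 B-cell activation induced by anti-IgD in rat whole blood, read as B220+CD86+ cells.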

[10] = molecular target: Tyrosine-protein kinase Fgr (Homo sapiens, UniProt P09769); assay: Inhibition of recombinant human FGR (2 to end residues) using poly(Glu, Tyr) 4:1 as substrate incubated for 40 mins in presence of [gamma33P]ATP by scintillation counting method
Tyrosine-protein kinase Fgr, sequence (P09769 whole entry): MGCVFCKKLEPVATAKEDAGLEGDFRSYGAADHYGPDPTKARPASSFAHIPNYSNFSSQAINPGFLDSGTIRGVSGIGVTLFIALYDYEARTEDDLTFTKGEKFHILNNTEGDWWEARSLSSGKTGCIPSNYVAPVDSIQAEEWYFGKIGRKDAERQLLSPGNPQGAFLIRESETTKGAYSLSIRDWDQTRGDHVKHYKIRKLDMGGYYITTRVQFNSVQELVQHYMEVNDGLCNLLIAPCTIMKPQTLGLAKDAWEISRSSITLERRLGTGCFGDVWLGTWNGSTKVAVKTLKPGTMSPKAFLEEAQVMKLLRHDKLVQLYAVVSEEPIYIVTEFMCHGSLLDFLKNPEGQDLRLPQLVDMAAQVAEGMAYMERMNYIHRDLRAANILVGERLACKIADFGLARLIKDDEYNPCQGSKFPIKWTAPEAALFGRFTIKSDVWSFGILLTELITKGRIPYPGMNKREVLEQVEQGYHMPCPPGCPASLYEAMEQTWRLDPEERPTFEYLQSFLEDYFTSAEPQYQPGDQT

[11] = molecular target: Serine/threonine-protein kinase B-raf (Homo sapiens, UniProt P15056); assay: Inhibition of recombinant human B-RAF (416 to end residues) using myelin basic protein as substrate incubated for 40 mins in presence of [gamma33P]ATP by scintillation counting method
Serine/threonine-protein kinase B-raf, sequence (P15056 whole entry, the tested form may be a part): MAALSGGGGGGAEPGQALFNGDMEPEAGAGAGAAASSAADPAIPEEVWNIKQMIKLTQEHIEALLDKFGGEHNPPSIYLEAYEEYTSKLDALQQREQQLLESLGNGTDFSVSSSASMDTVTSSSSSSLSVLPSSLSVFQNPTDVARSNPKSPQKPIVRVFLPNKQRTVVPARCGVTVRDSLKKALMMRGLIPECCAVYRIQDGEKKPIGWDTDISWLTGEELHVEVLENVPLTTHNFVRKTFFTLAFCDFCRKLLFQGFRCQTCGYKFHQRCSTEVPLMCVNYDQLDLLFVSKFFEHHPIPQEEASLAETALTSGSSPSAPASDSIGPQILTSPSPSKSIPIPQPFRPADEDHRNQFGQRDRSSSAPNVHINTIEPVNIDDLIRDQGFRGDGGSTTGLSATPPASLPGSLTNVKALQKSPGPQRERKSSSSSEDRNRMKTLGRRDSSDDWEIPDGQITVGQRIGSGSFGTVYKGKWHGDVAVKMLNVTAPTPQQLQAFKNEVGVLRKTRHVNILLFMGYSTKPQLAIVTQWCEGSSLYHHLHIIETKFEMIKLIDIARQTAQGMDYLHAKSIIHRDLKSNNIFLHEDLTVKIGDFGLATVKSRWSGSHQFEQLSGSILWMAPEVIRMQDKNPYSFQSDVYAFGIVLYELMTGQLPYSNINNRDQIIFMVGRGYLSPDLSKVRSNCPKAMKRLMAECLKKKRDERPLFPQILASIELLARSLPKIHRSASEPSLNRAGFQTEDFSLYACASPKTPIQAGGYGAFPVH

[12] = molecular target: T2, Tyrosine-protein kinase BTK; assay: Irreversible covalent inhibition of recombinant unphosphorylated human GST-tagged BTK kinase domain (389 to 659 residues) expressed in insect cells assessed as protein-compound adduct formation under native conditions by HPLC analysis; procedure, shortened: as §2
[13] = molecular target: T3, Tyrosine-protein kinase TXK (Homo sapiens, UniProt P42681); assay: Inhibition of recombinant human TXK (256 to end residues) using GEEPLYWSFPAKKK as substrate incubated for 40 mins in presence of [gamma33P]ATP by scintillation counting method
T3 sequence (P42681 whole entry): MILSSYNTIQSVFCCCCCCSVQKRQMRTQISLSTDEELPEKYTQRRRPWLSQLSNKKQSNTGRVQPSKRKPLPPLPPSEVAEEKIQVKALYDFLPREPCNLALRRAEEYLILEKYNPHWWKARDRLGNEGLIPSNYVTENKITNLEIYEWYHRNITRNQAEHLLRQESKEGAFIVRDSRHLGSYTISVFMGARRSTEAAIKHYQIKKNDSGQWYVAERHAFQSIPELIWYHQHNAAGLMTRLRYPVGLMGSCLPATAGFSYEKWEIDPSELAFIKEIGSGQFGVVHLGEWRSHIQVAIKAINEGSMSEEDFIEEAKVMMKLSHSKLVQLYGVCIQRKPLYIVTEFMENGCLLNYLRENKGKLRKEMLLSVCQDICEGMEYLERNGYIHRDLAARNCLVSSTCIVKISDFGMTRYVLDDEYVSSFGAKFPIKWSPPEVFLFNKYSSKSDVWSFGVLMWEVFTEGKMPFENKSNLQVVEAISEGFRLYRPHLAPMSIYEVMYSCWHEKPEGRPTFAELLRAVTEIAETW

[14] = molecular target: Receptor tyrosine-protein kinase erbB-4 (Homo sapiens, UniProt Q15303); assay: Inhibition of recombinant human ERBB4 (706 to 991 residues) using poly(Glu, Tyr) 4:1 as substrate incubated for 40 mins in presence of [gamma33P]ATP by scintillation counting method
Receptor tyrosine-protein kinase erbB-4, sequence (Q15303 whole entry, the tested form may be a part): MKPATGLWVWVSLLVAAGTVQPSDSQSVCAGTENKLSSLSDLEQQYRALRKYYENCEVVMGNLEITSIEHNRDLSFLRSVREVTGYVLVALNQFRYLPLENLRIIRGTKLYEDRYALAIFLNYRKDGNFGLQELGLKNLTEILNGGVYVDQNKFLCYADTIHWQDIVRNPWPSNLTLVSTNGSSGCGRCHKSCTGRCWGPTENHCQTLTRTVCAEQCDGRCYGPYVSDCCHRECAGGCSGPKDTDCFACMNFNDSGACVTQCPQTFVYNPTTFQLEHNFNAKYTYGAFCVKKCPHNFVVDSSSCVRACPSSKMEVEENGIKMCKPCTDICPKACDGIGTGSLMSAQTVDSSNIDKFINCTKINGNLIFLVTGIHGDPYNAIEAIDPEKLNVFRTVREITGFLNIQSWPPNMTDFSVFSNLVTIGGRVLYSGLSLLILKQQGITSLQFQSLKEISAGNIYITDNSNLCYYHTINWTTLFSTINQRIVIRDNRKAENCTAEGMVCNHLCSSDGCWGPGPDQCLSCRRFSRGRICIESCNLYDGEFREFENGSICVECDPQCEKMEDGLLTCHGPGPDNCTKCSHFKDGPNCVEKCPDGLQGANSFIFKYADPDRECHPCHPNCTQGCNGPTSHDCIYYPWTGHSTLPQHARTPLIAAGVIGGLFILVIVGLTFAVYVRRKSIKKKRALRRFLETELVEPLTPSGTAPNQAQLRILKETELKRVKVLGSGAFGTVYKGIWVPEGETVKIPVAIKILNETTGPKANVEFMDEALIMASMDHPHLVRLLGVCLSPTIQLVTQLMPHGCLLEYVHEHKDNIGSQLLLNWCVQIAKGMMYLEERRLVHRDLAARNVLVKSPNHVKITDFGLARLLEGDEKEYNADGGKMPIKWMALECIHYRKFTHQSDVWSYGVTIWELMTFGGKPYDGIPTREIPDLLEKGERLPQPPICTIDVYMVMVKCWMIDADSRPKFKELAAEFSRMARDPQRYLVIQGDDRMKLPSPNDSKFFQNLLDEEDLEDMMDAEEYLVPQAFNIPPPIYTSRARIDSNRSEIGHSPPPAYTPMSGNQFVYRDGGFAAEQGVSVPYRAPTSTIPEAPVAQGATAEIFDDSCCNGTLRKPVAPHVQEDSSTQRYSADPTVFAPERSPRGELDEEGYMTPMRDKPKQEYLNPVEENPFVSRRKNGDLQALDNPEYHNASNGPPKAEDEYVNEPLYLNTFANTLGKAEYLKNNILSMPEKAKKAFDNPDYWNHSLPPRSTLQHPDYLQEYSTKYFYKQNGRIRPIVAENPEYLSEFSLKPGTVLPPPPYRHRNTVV

[15] = Tmax in Sprague-Dawley rat at 5 mg/kg, po measured upto 24 hrs by LC-MS/MS analysis; format: ADME, organism-based; conditions: in vivo; procedure, shortened: as §1
[16] = In vivo protein occupancy at BTK in Wistar rat at 3 mg/kg, po measured after 48 hrs by ELISA relative to control; format: functional
Procedure, shortened: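 Single oral dose of 3 mg/kg in rats. BTK occupancy compared with plasma concentration over time out to 48 h.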

[17] = molecular target: Tyrosine-protein kinase BTK (Mus musculus, UniProt P35991); assay: Inhibition of BTK in C57Bl/6 mouse splenocyte assessed as reduction in anti-IgM-induced CD69 expression incubated for 1 hr followed anti-IgM stimulation and measured after overnight by flow cytometry analysis; format: tissue-based
Tyrosine-protein kinase BTK (Mus musculus, UniProt P35991), sequence (P35991 whole entry): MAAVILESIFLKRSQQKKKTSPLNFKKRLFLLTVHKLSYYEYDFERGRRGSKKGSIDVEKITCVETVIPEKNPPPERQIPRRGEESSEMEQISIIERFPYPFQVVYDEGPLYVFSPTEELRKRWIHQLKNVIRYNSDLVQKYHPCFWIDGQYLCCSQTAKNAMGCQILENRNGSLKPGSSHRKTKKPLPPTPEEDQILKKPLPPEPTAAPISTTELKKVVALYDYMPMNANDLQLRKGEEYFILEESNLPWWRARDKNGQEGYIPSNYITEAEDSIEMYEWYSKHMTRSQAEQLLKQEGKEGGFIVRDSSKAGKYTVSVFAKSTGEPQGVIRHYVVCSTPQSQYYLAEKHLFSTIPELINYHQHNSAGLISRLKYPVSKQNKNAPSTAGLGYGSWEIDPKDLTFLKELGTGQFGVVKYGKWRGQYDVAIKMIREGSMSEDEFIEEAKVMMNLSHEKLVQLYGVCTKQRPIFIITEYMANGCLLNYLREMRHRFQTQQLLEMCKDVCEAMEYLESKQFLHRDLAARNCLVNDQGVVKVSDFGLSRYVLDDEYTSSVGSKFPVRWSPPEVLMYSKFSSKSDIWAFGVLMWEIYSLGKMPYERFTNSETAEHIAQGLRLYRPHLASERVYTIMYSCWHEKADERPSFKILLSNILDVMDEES
Procedure, shortened: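 Mouse splenocytes stimulated with anti-IgM. CD69 expression measured as the read-out.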

[18] = molecular target: Tyrosine-protein kinase HCK (Homo sapiens, UniProt P08631); assay: Inhibition of recombinant human HCK (230 to 497 residues) using GGMEDIYFEFMGGKKK as substrate incubated for 40 mins in presence of [gamma33P]ATP by scintillation counting method
Tyrosine-protein kinase HCK, sequence (P08631 whole entry, the tested form may be a part): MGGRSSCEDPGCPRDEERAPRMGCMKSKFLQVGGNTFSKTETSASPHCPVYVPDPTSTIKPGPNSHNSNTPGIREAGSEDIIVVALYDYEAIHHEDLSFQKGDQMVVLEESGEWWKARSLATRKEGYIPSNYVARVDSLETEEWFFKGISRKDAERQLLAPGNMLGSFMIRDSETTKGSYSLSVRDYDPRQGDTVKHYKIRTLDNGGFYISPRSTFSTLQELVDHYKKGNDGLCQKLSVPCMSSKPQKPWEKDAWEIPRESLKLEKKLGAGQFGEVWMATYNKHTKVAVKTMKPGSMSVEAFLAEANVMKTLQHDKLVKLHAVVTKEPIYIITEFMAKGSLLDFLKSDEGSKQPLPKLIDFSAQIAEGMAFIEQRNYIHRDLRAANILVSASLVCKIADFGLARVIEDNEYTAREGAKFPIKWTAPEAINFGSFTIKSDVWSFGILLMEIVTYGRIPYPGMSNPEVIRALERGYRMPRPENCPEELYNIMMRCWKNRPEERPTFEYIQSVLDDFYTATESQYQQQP

[19] = Cmax in Sprague-Dawley rat at 5 mg/kg, po measured upto 24 hrs by LC-MS/MS analysis; format: ADME, organism-based; parameters: route oral, dose 5 mg/kg, time <=24; conditions: in vivo; procedure, shortened: as §1

Vd [1]: 1 L/kg
inhibition [2]: inactive
IC50 [3]: 142 nM
half-life [4]: 18 min
IC50 [5]: 130 nM
Tmax [6]: 48 min
inhibition [7]: Active
IC50 [8]: 84 nM
IC50 [9]: 130 nM
IC50 [10]: 4760 nM
IC50 [11]: 7840 nM
inhibition [12]: Active
IC50 [13]: 1770 nM
IC50 [14]: 377 nM
Tmax [15]: 60 min
IC50 [17]: 11 nM
IC50 [18]: > 30000 nM
Cmax [19]: 600 nM
SMILES: C=CC(=O)N1CC[C@@H](NC(=O)c2sc3nccc4c3c2NC(=O)N4c2ccc(Oc3ccccc3)cc2C)C1
Activity (Rattus norvegicus): Dose-Dependent Effect
Activity [16]: 50%
